Legend:
[1] = molecular target: T1, 85/88 kDa calcium-independent phospholipase A2 (Homo sapiens) (UniProt O60733); test: Inhibition of human group 6A iPLA2 using PAPC/[14C]-labeled PAPC as substrate at 0.091 mole fraction after 30 mins by mixed micelle-based assay relative to control
T1 sequence (whole entry): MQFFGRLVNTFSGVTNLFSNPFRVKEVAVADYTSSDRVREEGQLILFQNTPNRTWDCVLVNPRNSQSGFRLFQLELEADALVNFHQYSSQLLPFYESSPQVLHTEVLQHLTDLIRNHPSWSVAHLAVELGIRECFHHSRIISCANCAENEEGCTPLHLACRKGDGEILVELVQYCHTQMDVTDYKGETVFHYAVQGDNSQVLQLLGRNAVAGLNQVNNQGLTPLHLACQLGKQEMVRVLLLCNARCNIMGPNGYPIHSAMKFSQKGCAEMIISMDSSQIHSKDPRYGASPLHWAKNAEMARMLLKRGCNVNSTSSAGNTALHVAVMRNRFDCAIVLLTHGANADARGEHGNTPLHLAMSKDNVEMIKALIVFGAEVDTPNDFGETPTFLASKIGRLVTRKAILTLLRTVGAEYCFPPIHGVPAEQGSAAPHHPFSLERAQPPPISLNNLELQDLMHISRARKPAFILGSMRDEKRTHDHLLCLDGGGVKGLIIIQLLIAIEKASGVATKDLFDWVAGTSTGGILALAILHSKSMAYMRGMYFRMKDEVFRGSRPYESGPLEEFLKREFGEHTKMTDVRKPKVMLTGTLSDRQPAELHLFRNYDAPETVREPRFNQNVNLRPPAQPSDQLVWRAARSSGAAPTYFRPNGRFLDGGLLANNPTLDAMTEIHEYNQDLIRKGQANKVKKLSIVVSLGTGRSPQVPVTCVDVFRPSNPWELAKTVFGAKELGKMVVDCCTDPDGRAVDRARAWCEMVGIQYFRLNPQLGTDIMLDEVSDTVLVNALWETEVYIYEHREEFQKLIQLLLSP
In short: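 Human GVIA iPLA2 was single-point screened at 0.091 inhibitor mole fraction. Micelles: 400 μM Triton X-100, 98.3 μM PAPC, 1.7 μM 14C-PAPC in 100 mM HEPES pH 7.5, 2 mM ATP, 4 mM DTT. Average percent inhibition is given; 25% or less is treated as no inhibition (N.D.).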

[2] = molecular target: T2, Cytosolic phospholipase A2 (Homo sapiens) (UniProt P47712); test: Inhibition of human group 4A cPLA2 using PAPC/[14C]-labeled PAPC as substrate at 0.091 mole fraction after 30 mins by mixed micelle-based assay relative to control
T2 sequence (whole entry): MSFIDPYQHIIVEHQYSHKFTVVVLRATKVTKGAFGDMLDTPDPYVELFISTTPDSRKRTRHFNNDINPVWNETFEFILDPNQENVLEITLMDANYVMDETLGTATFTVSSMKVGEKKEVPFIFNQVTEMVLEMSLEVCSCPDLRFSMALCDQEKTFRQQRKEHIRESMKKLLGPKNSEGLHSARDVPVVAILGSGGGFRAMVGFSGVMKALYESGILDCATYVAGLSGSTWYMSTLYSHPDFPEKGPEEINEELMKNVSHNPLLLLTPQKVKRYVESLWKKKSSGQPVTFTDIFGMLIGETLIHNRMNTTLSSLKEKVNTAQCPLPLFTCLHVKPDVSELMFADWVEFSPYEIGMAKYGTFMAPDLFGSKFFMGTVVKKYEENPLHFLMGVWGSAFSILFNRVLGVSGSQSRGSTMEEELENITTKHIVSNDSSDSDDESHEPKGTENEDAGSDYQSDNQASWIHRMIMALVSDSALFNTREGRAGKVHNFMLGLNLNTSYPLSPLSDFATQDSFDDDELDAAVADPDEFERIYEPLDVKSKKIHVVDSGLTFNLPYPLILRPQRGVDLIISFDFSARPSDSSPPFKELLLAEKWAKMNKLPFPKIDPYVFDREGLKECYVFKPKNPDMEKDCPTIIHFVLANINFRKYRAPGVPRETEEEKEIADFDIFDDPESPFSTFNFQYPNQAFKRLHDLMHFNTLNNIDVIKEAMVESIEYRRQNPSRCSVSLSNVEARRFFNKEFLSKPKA
In short: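 Screened at 0.091 mole fraction inhibitor against human GIVA cPLA2. Micelles: 400 μM Triton X-100, 97 μM PAPC, 1.8 μM 14C-PAPC, 3 μM PIP2 in 100 mM HEPES pH 7.5 with 90 μM CaCl2, 2 mM DTT and 0.1 mg/ml BSA. Average percent inhibition is reported; 25% or less is designated N.D.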

Homo sapiens = species: Homo sapiens; test: Inhibition of human group 5 sPLA2 using PAPC/[14C]-labeled PAPC as substrate at 0.091 mole fraction after 30 mins by mixed micelle-based assay relative to control
In short: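 Human GV sPLA2 was tested at 0.091 mole fraction inhibitor in mixed micelles of 400 μM Triton X-100, 98.3 μM PAPC and 1.7 μM 14C-labeled PAPC. Average percent inhibition is reported; 25% or less is designated N.D.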

[3] = molecular target: T2, Cytosolic phospholipase A2 (Homo sapiens); test: Inhibition of human group 4A cPLA2 using PAPC/[14C]-labeled PAPC as substrate after 30 mins by mixed micelle-based assay
In short: (§1)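 Human GIVA cPLA2 in mixed micelles: 400 μM Triton X-100, 97 μM PAPC, 1.8 μM 14C-labeled PAPC and 3 μM PIP2. Buffer was 100 mM HEPES pH 7.5 with 90 μM CaCl2, 2 mM DTT and 0.1 mg/ml BSA. XI(50) is the inhibitor mole fraction in the total substrate interface giving 50% inhibition. It was measured only for compounds exceeding 85% inhibition at the 0.091 screen.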

[4] = molecular target: T2, Cytosolic phospholipase A2 (Homo sapiens); test: Inhibition of human group 4A cPLA2 using [14C]-labeled PAPC as substrate after 30 mins by mixed micelle assay based liquid scintillation counting; in short: as §1
[5] = molecular target: T2, Cytosolic phospholipase A2 (Homo sapiens); test: Inhibition of human group 4A cPLA2 using PAPC as substrate preincubated for 5 mins with substrate followed by enzyme addition for 30 mins by mixed micelle-based assay; in short: as §1
[6] = molecular target: T1, 85/88 kDa calcium-independent phospholipase A2 (Homo sapiens); test: Inhibition of human group 6A iPLA2 using PAPC as substrate preincubated for 5 mins with substrate followed by enzyme addition for 30 mins by mixed micelle-based assay
In short: (§2)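 For human GVIA iPLA2, micelles held 400 μM Triton X-100, 98.3 μM PAPC and 1.7 μM 14C-PAPC. Buffer was 100 mM HEPES pH 7.5 with 2 mM ATP and 4 mM DTT. XI(50) is the inhibitor mole fraction in the total substrate interface causing 50% inhibition. It was determined for compounds exceeding 85% inhibition at 0.091 mole fraction.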

[7] = molecular target: T1, 85/88 kDa calcium-independent phospholipase A2 (Homo sapiens); test: Inhibition of human group 6A iPLA2 using PAPC/[14C]-labeled PAPC as substrate after 30 mins by mixed micelle-based assay; in short: as §2

Row | inhibition [1] | inhibition [2] | inhibition (Homo sapiens) | XI50 (mole fraction) [3] | XI50 (mole fraction) [4] | XI50 (mole fraction) [5] | XI50 (mole fraction) [6] | XI50 (mole fraction) [7] | Structure (SMILES)
1 | 82.5% | 88% | < 25% | 0.013 |  |  |  |  | CCCCCCOc1ccc(OCCCC(=O)C(=O)NCCCCC(=O)O)cc1
2 |  |  |  |  | 0.036 |  |  |  | CCCCC/C=C\C/C=C\C/C=C\C/C=C\CCCC(=O)C(F)(F)F
3 |  |  |  |  |  | 0.022 | 0.027 |  | CCCCCCCCCCCCCCC(=O)C(=O)NCCCC(=O)OCC
4 | 95.1% | > 85% | 33.8% | 0.02 |  |  |  | 0.013 | CCCCCCOc1ccc(CCCCC(=O)C(=O)NCCCC(=O)OCC)cc1
5 | < 25% | > 85% | < 25% | 0.016 |  |  |  |  | CCCCCCOc1ccc(CCCCC(=O)C(=O)NCCCC(=O)O)cc1
6 | < 25% | < 25% | < 25% |  |  |  |  |  | CCOC(=O)CCCNC(=O)C(=O)CCCCCCCCCCCC(=O)O
7 | < 25% | < 25% | < 25% |  |  |  |  |  | Cc1ccc(S(=O)(=O)NCCCCCCCCCCC(=O)C(=O)NCCCC(=O)O)cc1
8 | < 25% | > 85% | < 25% | 0.023 |  |  |  |  | CCCCCCCCc1ccc(OCCCC(=O)C(=O)NCCCC(=O)O)cc1
9 | < 25% |  |  |  |  | 0.024 |  |  | CCCCCCCCCCCCCCC(=O)C(=O)NCCCC(=O)O
10 | 81.1% | 63.6% | < 25% |  |  |  |  |  | CCCCCCOc1ccc(OCCCC(=O)C(=O)NCCCC(=O)O)cc1
11 | 94.7% | 49.3% | 40.6% |  |  |  |  | 0.014 | CCCCCCCCc1ccc(OCCCC(=O)C(=O)NCCCC(=O)OCC)cc1
12 | < 25% | 59.3% | < 25% |  |  |  |  |  | CCOC(=O)CCCNC(=O)C(=O)CCCCCCCCCCNS(=O)(=O)c1ccc(C)cc1

Reference: ChEMBL document CHEMBL4431346, “2-Oxoamide inhibitors of cytosolic group IVA phospholipase A2 with reduced lipophilicity” (Bioorg Med Chem, 2016)
